# Source: PubChem BioAssay (The Scripps Research Institute Molecular Screening Center)
# This is a sample that favours compounds with a hit; in the whole collection about 1.2% have one here.
# IDE cell activ = IDE (human) activation, cell-based | HEK cells, FAbeta-B cleavage, fluorescence polarization; 0% vehicle, 100% cell-free pure enzyme wells | activation, % at 5.96 µM | hit rate 0.073% among 340,000 | AID 493087;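 active = activation above the mean of all tested compounds plus 3 SD, set per screening campaign, cut at about 17% in these data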
# Target sequence (P14735 whole entry, looked up): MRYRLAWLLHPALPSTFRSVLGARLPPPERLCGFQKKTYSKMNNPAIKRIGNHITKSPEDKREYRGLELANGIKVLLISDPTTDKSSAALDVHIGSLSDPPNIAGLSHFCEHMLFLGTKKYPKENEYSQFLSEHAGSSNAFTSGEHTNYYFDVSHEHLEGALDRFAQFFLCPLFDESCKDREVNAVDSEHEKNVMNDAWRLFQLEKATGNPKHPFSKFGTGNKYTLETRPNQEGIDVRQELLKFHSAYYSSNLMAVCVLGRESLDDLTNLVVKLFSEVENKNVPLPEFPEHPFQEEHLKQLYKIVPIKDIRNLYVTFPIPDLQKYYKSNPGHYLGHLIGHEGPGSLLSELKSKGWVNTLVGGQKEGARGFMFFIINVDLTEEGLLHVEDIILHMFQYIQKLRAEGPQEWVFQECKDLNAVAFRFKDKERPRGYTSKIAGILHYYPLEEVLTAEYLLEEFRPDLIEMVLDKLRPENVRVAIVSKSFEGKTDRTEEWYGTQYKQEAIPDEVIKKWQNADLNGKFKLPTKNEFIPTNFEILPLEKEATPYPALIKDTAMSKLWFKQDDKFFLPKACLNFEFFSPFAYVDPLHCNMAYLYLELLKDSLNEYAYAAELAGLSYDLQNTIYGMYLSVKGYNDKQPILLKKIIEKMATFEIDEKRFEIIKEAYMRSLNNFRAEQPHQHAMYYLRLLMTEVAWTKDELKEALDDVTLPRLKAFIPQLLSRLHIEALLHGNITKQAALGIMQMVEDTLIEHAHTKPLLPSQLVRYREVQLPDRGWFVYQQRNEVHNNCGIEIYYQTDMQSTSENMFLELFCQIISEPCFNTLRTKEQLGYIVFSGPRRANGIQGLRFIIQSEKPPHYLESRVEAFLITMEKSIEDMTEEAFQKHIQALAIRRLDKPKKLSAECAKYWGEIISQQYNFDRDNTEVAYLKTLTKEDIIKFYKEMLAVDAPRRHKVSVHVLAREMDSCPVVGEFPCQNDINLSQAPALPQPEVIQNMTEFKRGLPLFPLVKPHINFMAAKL
# IDE cell inh = cellular human IDE inhibition | P14735 | HEK cells, FAbetaB cleavage, fluorescence polarization | inhibition, % at 5.59 µM | hit rate 0.41% among 320,000 | AID 434962;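 active = percent inhibition above the average of all tested compounds plus 3 SD, set per screening campaign, cut at about 16% in these data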;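 note: IDE supplied by intact live HEK cells; FP after avidin binding of uncleaved biotin substrate so inhibition keeps polarization high; 0% = DMSO wells and 100% = 60 µM reference IDE inhibitor Ii1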
# proCasp3 act = activators of human procaspase-3 | recombinant procaspase-3 D3A, Ac-DEVD-pNA absorbance 405 nm | AID 463141 | activation, % at 8.5 µM | P42574 | hit rate 0.11% among 330,000;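 active = activation above the mean of all tested compounds plus 3 SD, cut at about 21% in these data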;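 note: 0% = DMSO alone and 100% = DMSO wells spiked with extra 5 µM PC-3 D3A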
#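 Assay system: Procaspase-3 D3A mutant, all three cleavage aspartates alanine. Buffer or medium: Zinc-free HEPES saline buffer with Triton X-100. Times: 1 h compound preincubation, 2 h substrate hydrolysis at 25 °C. Measured by: 405 nm absorbance of p-nitroaniline, reads at 0 and 120 min. Read-out basis: percent activation relative to control range. Replicates: singlicate.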
# procasp7 counter = activates human procaspase-7, counter-screen for procaspase-3 activators; hit rate 0.093% among 330,000; AID 463210; activation, % at 8.5 µM; recombinant procaspase-7, Ac-DEVD-pNA absorbance 405 nm; D23A/D198A/D206A triple mutant, cannot self-cleave; scale: DMSO 0, 5 µM enzyme 100;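 active = percent activation above the screen-wide mean plus 3 SD, cut at about 25% in these data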
#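 Detection: p-Nitroaniline absorbance at 405 nm, read at 0 and 120 min; system: Uncleavable procaspase-7 mutant enzyme; evaluation: % activation from two-timepoint absorbance difference, scaled to controls; times: 1 h enzyme–compound preincubation and 2 h substrate reaction, both 25 °C; buffer or medium: Zinc-free HEPES pH 7.4 with 300 mM NaCl, 0.01% Triton X-100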
# TPT1 inh = C. albicans TPT1 enzyme inhibition | recombinant caTPT1, FP RNA substrate dephosphorylation | inhibition, % at 5 µM | hit rate 0.81% among 300,000 | AID 1962;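 active = inhibition above the mean of all tested compounds plus 3 SD, set per screening campaign, cut at about 24% in these data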;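 note: plate controls were DMSO alone for no effect and ferristatin control at 100 nM for full effect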
# The depositor's hits bear a star; nt = not tested or not shown.
SMILES,IDE cell activ,IDE cell inh,proCasp3 act,procasp7 counter,TPT1 inh
O=C(Nc1ccc(Cl)cc1)N(CCCN1CCOCC1)Cc1cccs1,3,1,1,-13,3
C[C@H](CO)N1C[C@H](C)[C@@H](CN(C)S(C)(=O)=O)Oc2ccc(NC(=O)CCN3CCOCC3)cc2C1=O,3,4,-2,27*,nt
CN1C[C@@H]2[C@@H]3C(=O)N(C)C(=O)[C@@H]3[C@](Cc3ccccc3)(C1=O)N2C(=O)c1ccc(F)cc1,2,nt,nt,nt,nt
CCCCCCCC/C=C\CCCCCCCC(=O)NCCc1ccc(O)c(O)c1,17*,-3,9,-8,0
CCCCNC(=S)N1CCN(c2nc3ccccc3s2)CC1,-9,19*,0,2,0
COc1cccc2[nH]c3c(N4CCc5ccccc5C4)ncnc3c12,nt,2,13,-2,2
O=C(O)C(CCC(C(=O)O)c1ccccc1)c1ccccc1 (stereo not drawn),6,nt,nt,nt,nt
CCN(CC(=O)Nc1ccc(NC(C)=O)cc1)C(=O)c1cccc(S(=O)(=O)N2c3ccccc3CC2C)c1 (stereo not drawn),1,3,0,-2,-6
COc1ccc2c(c1)[nH]c1c(N3CCSCC3)ncnc12,-8,14,1,-2,2
O=C(NCc1ccc(Cl)cc1)C1CCN(S(=O)(=O)c2ccc(F)cc2)CC1,9,0,2,-5,-4
COc1ccc(S(=O)(=O)N2CCCCCC2)cc1C(=O)NCc1ccc(C)cc1,4,2,7,-1,nt
Cn1c(CNC(=O)CCNC(=O)c2ccccc2)cc(=O)n(C)c1=O,-1,-2,6,-2,-3
C#CCOCCOCCOCCNc1nc(N2CCN(C(=O)CCCCCCCCCCNC(=O)Cn3cc(C[C@@H](C)O)nn3)CC2)nc(N2CCN(C(=O)CCCCCCCCCCNC(=O)[C@H](CCCCN)n3cc(C[C@@H](C)CC)nn3)CC2)n1,30*,-4,7,-4,2
C#CCOCCOCCOCCNc1nc(N2CCN(C(=O)CCCCCCCCCCNC(=O)[C@H](CCCCN)n3cc(CCO)nn3)CC2)nc(N2CCN(C(=O)CCCCCCCCCCNC(=O)[C@H](CCCN=C(N)N)n3cc(C[C@@H](C)CC)nn3)CC2)n1,40*,1,-5,-11,5
CC1(C)C=Cc2c(ccc3c2OC[C@H](c2ccc(O)cc2O)C3)O1,18*,-4,1,-9,nt
COc1cccc(Cl)c1NC(=O)N1CCN(c2ccnc3cc(Cl)ccc23)CC1,-31,26*,-3,-1,-2
CCOc1ccc(CN2CCN(Cc3nc4c(s3)CCCC4)CC2CCO)cc1 (stereo not drawn),-2,-3,0,7,-1
CCN1Cc2c(/C=C/c3ccccc3)nc3ccc(OC)cc3c2N(c2cccc(Cl)c2)C1,3,0,-1,-10,12
Cc1ccc2cc3c(N)c(C(=O)N4CC(=O)Nc5ccccc54)sc3nc2c1,nt,-2,4,-13,34*
CCN1CCc2c(OCC(=O)N3CCCCC3)cccc2C1=O,0,3,3,4,-2
O=C1CC(c2ccco2)CC(O)=C1C=Nc1cc(Cl)cc(Cl)c1 (stereo not drawn),2,3,-4,3,0
CN(C(=O)CSc1nnc(-c2ccncc2)n1Cc1ccccc1)C1CCS(=O)(=O)C1 (stereo not drawn),7,0,-4,0,-2
C#CCOCCOCCOCCNc1nc(N2CCN(C(=O)CCCCCCCCCCNC(=O)[C@H](CCCCN)n3cc(C[C@@H](C)CC)nn3)CC2)nc(N2CCN(C(=O)CCCCCCCCCCNC(=O)[C@H](CCCCN)n3cc(C[C@@H](C)CC)nn3)CC2)n1,40*,-2,-13,9,-1
Cc1ccc(S(=O)(=O)OCCC2=CC(=O)CCN2Cc2ccccc2)cc1,21*,2,15,2,nt
Cc1ccc(CNc2ncc(-c3ccccc3)n2C)o1,-1,2,-4,-13,-5
SMILES,IDE cell activ,IDE cell inh,proCasp3 act,procasp7 counter,TPT1 inh
CC(C)(C)N/N=C/c1c(O)n(-c2ccc(Cl)cn2)c(=O)c2ccccc12,-1,-1,-5,-1,0
Oc1oc(-c2cccc3ccccc23)nc1/C=N/c1nccs1,-51,13,4,3,31*
Cc1cc(C)c(S(=O)(=O)c2ccc(Cl)cc2)c(=O)[nH]1,1,3,-2,9,0
NC(=O)c1sc(-c2ccsc2)cc1NS(=O)(=O)c1ccc(C(F)(F)F)cc1,nt,-2,-8,-21,-6
COc1cc(/C=C/c2cc(C(F)(F)F)[nH]c(=O)n2)cc(OC)c1OC,3,nt,nt,nt,nt
CC(C)(C)OC(=O)C[C@@H]1C/C=C\C[C@H](CC(=O)NCCO)C(=O)N[C@@H](Cc2ccccc2)COC1=O,5,3,0,11,nt
CC(C)CCNc1nc(N)c([N+](=O)[O-])c(N2CCCCCC2)n1,1,2,5,1,-4
Cc1cc2nc3c(=O)[nH]c(=O)[nH]c3nc2c([N+](=O)[O-])c1N,21*,nt,nt,nt,nt
Cc1ccc(C)c(S(=O)(=O)N2CCN(C(=O)c3cccnc3)CC2)c1,-6,1,-1,2,-3
N#Cc1c(NC(=S)NC(=O)c2ccccc2)sc2c1CCN(CCc1ccccc1)C2,nt,74*,-25,-32,98*
CN(C)/C=C1\C=C2C(=O)c3ccccc3N2C1=O,46*,12,-14,-16,-14
